The values that follow come from ChEMBL document CHEMBL1136142, “Synthesis, biological evaluation and DNA binding properties of novel bleomycin analogues” (Bioorg Med Chem Lett, 2003).

Broadly, the IC50 is the concentration needed to halve the response being measured. The low end stands for greater potency in that assay, the high end for weaker potency in that assay.

For one experiment, the system named is HeLa. As to the kind of experiment: In vitro antitumor activity against HeLa cell lines by using MTT assay. It is filed as functional, cell-based. As to conditions: Homo sapiens. An outline of the steps: (§1)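 Tetrazolium salt (MTT) read-out of in vitro growth inhibition; the reported value is the concentration producing 50% inhibition (IC50).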
The test system of a further experiment is BGC-823. Nature of the experiment: In vitro antitumor activity against BGC-823 cell lines by using MTT assay. It is filed as functional, cell-based. As to conditions: Homo sapiens. The method in brief: as §1
Background: Tetrazolium assays rely on reduction of a dye to a coloured formazan, in cell work by metabolically active cells.

In the case of `CCCC(=O)NCCCCNCCCNC(=O)c1csc(-c2csc(CCNC(=O)[C@@H](NC(=O)[C@@H](C)C(O)C(C)NC(=O)[C@@H](NC(=O)c3nc([C@H](CC(N)=O)NCC(N)C(N)=O)nc(N)c3C)[C@@H](O[C@@H]3O[C@@H](CO)[C@@H](O)[C@@H](O)[C@@H]3OC3O[C@H](CO)[C@@H](O)[C@H](OC(N)=O)[C@@H]3O)c3c[nH]cn3)[C@@H](C)O)n2)n1` (some centres undefined), the 50% inhibitory concentration (IC50) came out at 13.8 µM in the experiment on HeLa and 2.62 µM with BGC-823.
The corresponding values for `CC(=O)NCCCCNCCCNC(=O)c1csc(-c2csc(CCNC(=O)[C@@H](NC(=O)[C@@H](C)C(O)C(C)NC(=O)[C@@H](NC(=O)c3nc([C@H](CC(N)=O)NCC(N)C(N)=O)nc(N)c3C)[C@@H](O[C@@H]3O[C@@H](CO)[C@@H](O)[C@@H](O)[C@@H]3O[C@H]3O[C@H](CO)[C@@H](O)[C@H](OC(N)=O)[C@@H]3O)c3c[nH]cn3)[C@@H](C)O)n2)n1` (some centres undefined) are 15.3 µM and 22.1 µM.
The corresponding values for `CCC(=O)NCCCCNCCCNC(=O)c1csc(-c2csc(CCNC(=O)[C@@H](NC(=O)[C@@H](C)C(O)C(C)NC(=O)[C@@H](NC(=O)c3nc([C@H](CC(N)=O)NCC(N)C(N)=O)nc(N)c3C)[C@@H](O[C@@H]3O[C@@H](CO)[C@@H](O)[C@@H](O)[C@@H]3O[C@H]3O[C@H](CO)[C@@H](O)[C@H](OC(N)=O)[C@@H]3O)c3c[nH]cn3)[C@@H](C)O)n2)n1` (some centres undefined) are 14.4 µM and 6.46 µM.
The like results for `Cc1c(N)nc([C@H](CC(N)=O)NCC(N)C(N)=O)nc1C(=O)N[C@H](C(=O)NC(C)C(O)[C@H](C)C(=O)N[C@H](C(=O)NCCc1nc(-c2nc(C(=O)NCCCNCCCCNC(=O)c3ccccn3)cs2)cs1)[C@@H](C)O)[C@@H](O[C@@H]1O[C@@H](CO)[C@@H](O)[C@@H](O)[C@@H]1O[C@H]1O[C@H](CO)[C@@H](O)[C@H](OC(N)=O)[C@@H]1O)c1c[nH]cn1` (some centres undefined) were, in that order, 14.8 µM and 10.8 µM.
Consider `Cc1c(N)nc([C@H](CC(N)=O)NCC(N)C(N)=O)nc1C(=O)N[C@H](C(=O)NC(C)C(O)[C@H](C)C(=O)N[C@H](C(=O)NCCc1nc(-c2nc(C(=O)NCCCNCCCCNC=O)cs2)cs1)[C@@H](C)O)[C@@H](O[C@@H]1O[C@@H](CO)[C@@H](O)[C@@H](O)[C@@H]1O[C@H]1O[C@H](CO)[C@@H](O)[C@H](OC(N)=O)[C@@H]1O)c1c[nH]cn1` (some centres undefined), for which the concentration for half-maximal inhibition (IC50) in the experiment on HeLa amounted to 12.2 µM; in the experiment on BGC-823 it was 31 µM.
The corresponding values for `Cc1c(N)nc([C@H](CC(N)=O)NCC(N)C(N)=O)nc1C(=O)N[C@H](C(=O)NC(C)C(O)[C@H](C)C(=O)N[C@H](C(=O)NCCc1nc(-c2nc(C(=O)NCCCNCCCCNC(=O)c3ccccc3)cs2)cs1)[C@@H](C)O)[C@@H](O[C@@H]1O[C@@H](CO)[C@@H](O)[C@@H](O)[C@@H]1O[C@H]1O[C@H](CO)[C@@H](O)[C@H](OC(N)=O)[C@@H]1O)c1c[nH]cn1` (some centres undefined) are 11.7 µM and 7.46 µM.
The like results for `Cc1c(N)nc([C@H](CC(N)=O)NCC(N)C(N)=O)nc1C(=O)N[C@H](C(=O)NC(C)C(O)[C@H](C)C(=O)N[C@H](C(=O)NCCc1nc(-c2nc(C(=O)NCCC[S+](C)C)cs2)cs1)[C@@H](C)O)[C@@H](O[C@@H]1O[C@@H](CO)[C@@H](O)[C@H](O)[C@@H]1O[C@H]1O[C@H](CO)[C@@H](O)[C@H](OC(N)=O)[C@@H]1O)c1c[nH]cn1` (some centres undefined) were, in that order, 16.2 µM and 10.1 µM.
